13 compounds from ChEMBL document CHEMBL1134906, “Arylpiperazine substituted heterocycles as selective alpha(1a) adrenergic antagonists” (Bioorg Med Chem Lett, 2002) can be followed below.

Molecules are shown by their SMILES.

In assay [1] the target is T1, Alpha-1B adrenergic receptor (Homo sapiens, UniProt P35368).
T1 sequence (P35368 whole entry): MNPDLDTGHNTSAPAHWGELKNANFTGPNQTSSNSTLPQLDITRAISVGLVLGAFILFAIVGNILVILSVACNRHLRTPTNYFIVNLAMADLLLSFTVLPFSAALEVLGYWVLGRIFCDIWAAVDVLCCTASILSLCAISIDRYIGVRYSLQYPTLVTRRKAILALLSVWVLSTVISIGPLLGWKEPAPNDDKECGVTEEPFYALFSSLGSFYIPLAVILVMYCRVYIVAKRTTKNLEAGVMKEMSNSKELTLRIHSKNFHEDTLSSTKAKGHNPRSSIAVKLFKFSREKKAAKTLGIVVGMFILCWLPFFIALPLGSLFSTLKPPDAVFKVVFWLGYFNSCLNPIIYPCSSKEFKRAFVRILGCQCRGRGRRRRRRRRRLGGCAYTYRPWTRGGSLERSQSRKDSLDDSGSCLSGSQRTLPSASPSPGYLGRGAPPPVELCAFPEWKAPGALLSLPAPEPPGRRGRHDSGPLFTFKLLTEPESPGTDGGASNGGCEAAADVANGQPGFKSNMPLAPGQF
As to the kind of experiment: Displacement of [125I]-HEAT from human Alpha-1B adrenergic receptor. In outline: (§1)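 Radioligand competition binding against 125I-HEAT ((±)-β-([125I]-3-iodo-4-hydroxyphenyl)ethylaminomethyl-tetralone), with COS cells as the receptor source. Ki values are derived from displacement and reported as means of three experiments.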
(In general: Loss of bound radioactivity is the signal in a displacement assay; it reports binding, not function.)

The target of assay [2] is Alpha adrenergic receptor (1a and 1d) (Homo sapiens) (UniProt P35348+P25100). Nature of the assay: Relative binding affinity for alpha-1d and Alpha-1A adrenergic receptors. The format is protein assay.
Assay [3] concerns the target T2, Alpha-1A adrenergic receptor (Homo sapiens, UniProt P35348).
T2 sequence (P35348 whole entry): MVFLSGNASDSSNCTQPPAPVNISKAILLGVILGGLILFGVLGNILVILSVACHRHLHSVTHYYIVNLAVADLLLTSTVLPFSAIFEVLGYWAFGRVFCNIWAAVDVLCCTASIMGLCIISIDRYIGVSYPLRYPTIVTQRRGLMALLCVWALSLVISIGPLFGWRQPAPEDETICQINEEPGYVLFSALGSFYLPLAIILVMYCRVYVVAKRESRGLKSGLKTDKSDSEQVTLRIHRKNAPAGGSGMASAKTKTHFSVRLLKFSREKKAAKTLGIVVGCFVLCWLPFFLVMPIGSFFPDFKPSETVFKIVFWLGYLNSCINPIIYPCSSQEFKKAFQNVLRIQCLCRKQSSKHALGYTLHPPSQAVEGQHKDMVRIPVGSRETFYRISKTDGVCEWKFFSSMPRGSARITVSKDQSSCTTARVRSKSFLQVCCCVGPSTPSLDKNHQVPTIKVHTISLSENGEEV
Nature of the assay: Displacement of [125I]HEAT from human Alpha-1A adrenergic receptor. In outline: as §1

The target in assay [4] is Adrenergic receptors; alpha-1 A & B (Homo sapiens) (UniProt P35348+P35368). Nature of the assay: Relative binding affinity for alpha-1b and alpha-1a adrenergic receptors. It is filed as protein assay.
Assay [5] addresses T3, Alpha-1D adrenergic receptor (Homo sapiens, UniProt P25100).
T3 sequence (P25100 whole entry): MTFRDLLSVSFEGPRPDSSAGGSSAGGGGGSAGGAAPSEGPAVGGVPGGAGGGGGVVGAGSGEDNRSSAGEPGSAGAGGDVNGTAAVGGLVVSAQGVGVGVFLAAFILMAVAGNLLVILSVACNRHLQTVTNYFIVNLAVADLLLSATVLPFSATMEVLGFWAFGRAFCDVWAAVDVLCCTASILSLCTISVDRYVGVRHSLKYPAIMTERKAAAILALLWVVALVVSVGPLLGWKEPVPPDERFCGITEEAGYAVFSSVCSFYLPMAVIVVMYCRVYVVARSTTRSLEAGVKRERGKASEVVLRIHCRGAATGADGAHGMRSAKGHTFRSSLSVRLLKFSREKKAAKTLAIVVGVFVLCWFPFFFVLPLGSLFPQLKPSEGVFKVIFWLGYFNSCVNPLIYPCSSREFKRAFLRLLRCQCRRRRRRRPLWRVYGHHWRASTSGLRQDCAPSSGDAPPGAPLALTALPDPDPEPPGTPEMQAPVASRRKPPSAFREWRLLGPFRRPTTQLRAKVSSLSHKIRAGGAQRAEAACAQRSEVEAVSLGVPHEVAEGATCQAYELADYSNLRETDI
Nature of the assay: Displacement of [125I]HEAT from human Alpha-1D adrenergic receptor. In short, it runs like this:
as §1

For orientation: Ki means a dissociation constant, usually derived from enzyme kinetics or from competition with a known ligand. A low value points to tighter binding. Take `CC(C)Oc1ccccc1N1CCN(Cc2cc(CN3CCCC3=O)no2)CC1`: the Ki stood at 2990 nM in assay [1], 1.1 nM in assay [3] and 65.5 nM in assay [5]. Moreover, the Ki ratio is 60 in assay [2] and 2720 in assay [4].
On the same counts, the results for `CC(C)Oc1ccccc1N1CCN(Cc2nc(CN3CCCCCC3=O)co2)CC1` are > 5000 nM, 3470 nM, > 5000 nM, > 1.4 and > 1.4.
On the same counts, the results for `OCc1cc(CN2CCN(c3ccccc3Oc3ccccc3)CC2)on1` are 3720 nM, 1500 nM, 3060 nM, 2 and 2.5.
As to `CC(C)Oc1ccccc1N1CCN(Cc2nc(CN3C(=O)CC4(CCCC4)CC3=O)co2)CC1`, the Ki in assay [1] is > 5000 nM; in assay [3], 82 nM; in assay [5] it was 4140 nM. Moreover, the Ki ratio in assay [2] was 50; in assay [4], > 61.
As for `O=C1CCCCN1Cc1cc(CN2CCN(c3ccccc3Oc3ccccc3)CC2)on1`, the Ki in assay [1] came out at 2200 nM; in assay [3], 15 nM; in assay [5] it was 170 nM. Also, the Ki ratio came out at 11.3 in assay [2] and 147 in assay [4].
The like results for `CC(C)Oc1ccccc1N1CCN(Cc2nc(CN3CCCC3=O)cs2)CC1` were, in that order, 4250 nM, 0.9 nM, 105 nM, 112 and 4520.
The like results for `O=C1CCCN1Cc1cc(CN2CCN(c3ccccc3Oc3ccccc3)CC2)on1` were, in that order, > 5000 nM, 28 nM, 34.5 nM, 1.2 and > 170.
In the case of `O=C1CCCCCN1Cc1cc(CN2CCN(c3ccccc3Oc3ccccc3)CC2)on1`, the figures for the Ki in assay [1], in assay [3] and in assay [5] were > 5000 nM, 86 nM and 285 nM, respectively. Also, the Ki ratio in assay [2] is 3.3; in assay [4] it was > 58.
Turning to `CC(C)Oc1ccccc1N1CCN(Cc2nc(CN3CCCCC3=O)co2)CC1`, the Ki in assay [1] was > 5000 nM; in assay [3], 2320 nM; in assay [5], > 5000 nM. The Ki ratio in assay [2] and in assay [4] was > 2.2 each time.
For `CC(C)Oc1ccccc1N1CCN(Cc2nc(CN3CCCCC3=O)cs2)CC1`, the values for the Ki in assay [1], in assay [3] and in assay [5] were 1740 nM, 1.2 nM and 39.5 nM, respectively. Also, the Ki ratio in assay [2] was found to be 33; in assay [4] it was 1450.
`CC(C)Oc1ccccc1N1CCN(Cc2nc(CN3C(=O)c4ccccc4C3=O)co2)CC1`: the Ki in assay [1] is > 5000 nM; in assay [3], 297 nM; in assay [5] it was 1110 nM. The Ki ratio in assay [2] is 3.7; in assay [4] it was > 16.8.
On the same counts, the results for `CC(C)Oc1ccccc1N1CCN(Cc2nc(CN3CCCC3=O)co2)CC1` are > 5000 nM, 1300 nM, > 5000 nM, > 3.8 and > 3.8.
The like results for `CC(C)Oc1ccccc1N1CCN(Cc2cc(CN3CCCCC3=O)no2)CC1` were, in that order, > 5000 nM, 8.4 nM, 1440 nM, 174 and > 595.
